# Source: ChEMBL document CHEMBL1148162, “Structures of sesquiterpene polyol esters from Celastrus stephanotiifolius with potential tumor-promotion inhibitor activity” (J Nat Prod, 1993)
# Key:
# Assay type in all cases: cell-based
# [1] = Cytotoxicity against human Raji cells assessed as cell viability at 500 molar ratio; details: read-out: Activity
# Procedure, shortened: (§1)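 Raji cell viability was recorded in the same TPA-induced EBV-EA assay (TPA 20 ng/ml, 32 pM/ml), with compound at 10, 100, 500 or 1000 mol ratio to TPA. Viability is reported as a percentage.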
# [2] = Cytotoxicity against human Raji cells assessed as cell viability at 100 molar ratio; details: read-out: Activity; procedure, shortened: as §1
# Raji [3] = test: Inhibition of 12-O-tetradecanoylphorbol-13-acetate induced EBV-early antigen activation in human Raji cells assessed as EA activation at 500 molar ratio relative to TPA; design: scale not given: the % may be the effect or the level left; details: human gammaherpesvirus 4
# Procedure, shortened: (§2)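 Raji cells stimulated with TPA at 20 ng/ml (32 pM/ml) in the presence of test compound at 10, 100, 500 or 1000 mol ratio to TPA. EBV early antigen activation is reported as a percentage of the TPA-only positive control (100%).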
# Raji [4] = test: Inhibition of 12-O-tetradecanoylphorbol-13-acetate induced EBV-early antigen activation in human Raji cells assessed as EA activation at 10 molar ratio relative to TPA; design: scale not given: the % may be the effect or the level left; details: human gammaherpesvirus 4; procedure, shortened: as §2
# Raji [5] = test: Inhibition of 12-O-tetradecanoylphorbol-13-acetate induced EBV-early antigen activation in human Raji cells assessed as EA activation at 1000 molar ratio relative to TPA; design: scale not given: the % may be the effect or the level left; details: human gammaherpesvirus 4; procedure, shortened: as §2
# Raji [6] = test: Inhibition of 12-O-tetradecanoylphorbol-13-acetate induced EBV-early antigen activation in human Raji cells assessed as EA activation at 100 molar ratio relative to TPA; design: scale not given: the % may be the effect or the level left; details: human gammaherpesvirus 4; procedure, shortened: as §2
# [7] = Cytotoxicity against human Raji cells assessed as cell viability at 1000 molar ratio; details: read-out: Activity; procedure, shortened: as §1
# [8] = Cytotoxicity against human Raji cells assessed as cell viability at 10 molar ratio; details: read-out: Activity; procedure, shortened: as §1
SMILES,viability at 500 molar ratio [1],viability at 100 molar ratio [2],Activity (Raji [3]),Activity (Raji [4]),Activity (Raji [5]),Activity (Raji [6]),viability at 1000 molar ratio [7],viability at 10 molar ratio [8]
CC(=O)O[C@H]1CC[C@@H](C)[C@]23OC(C)(C)[C@H](C[C@H](OC(=O)c4ccccc4)[C@]12C)[C@H]3OC(=O)c1ccccc1,> 80%,> 80%,84.6%,100%,53.6%,100%,70%,> 80%
CC(=O)O[C@H]1C[C@@H](C)[C@@]23C[C@@H](C[C@H](OC(=O)/C=C/c4ccccc4)[C@]2(C)[C@H]1OC(C)=O)C(C)(C)O3,> 80%,> 80%,63.1%,100%,25.6%,89.4%,70%,> 80%
CC(=O)O[C@@H]1[C@@H]2[C@@H](OC(C)=O)[C@]3(OC2(C)C)[C@H](C)CC[C@H](OC(C)=O)[C@@]3(C)[C@H]1OC(=O)c1ccccc1,> 80%,> 80%,52.8%,100%,15.3%,90.6%,70%,> 80%
CC(=O)O[C@@H]1[C@H]2[C@@H](O)[C@@H](OC(=O)c3ccccc3)[C@]3(C)[C@@H](OC(=O)c4ccccc4)CC[C@@H](C)[C@@]13OC2(C)C,> 80%,> 80%,39.3%,100%,0%,81.1%,60%,> 80%
CC(=O)O[C@H]1CC[C@@H](C)[C@]23OC(C)(C)[C@H](C[C@H](OC(=O)c4ccccc4)[C@]12C)[C@H]3OC(C)=O,> 80%,> 80%,47.9%,100%,26.2%,92.1%,70%,> 80%
CC(=O)O[C@H]1C[C@@H](C)[C@]23OC(C)(C)[C@H](C[C@H](OC(=O)c4ccccc4)[C@]2(C)[C@H]1OC(C)=O)[C@H]3OC(C)=O,> 80%,> 80%,65.9%,100%,34.2%,92.9%,70%,> 80%
CC(=O)O[C@H]1C[C@@H](C)[C@@]23C[C@@H](C[C@H](OC(=O)/C=C/c4ccccc4)[C@]2(C)[C@H]1O)C(C)(C)O3,> 80%,> 80%,41.6%,100%,0%,86.4%,70%,> 80%
